The results in this text go back to ChEMBL document CHEMBL1153403, “Design, synthesis, and evaluation of novel fluoroquinolone-aminoglycoside hybrid antibiotics” (J Med Chem, 2009).

Molecules are shown by their SMILES. Converted amounts (≈) assume the structure as drawn.

Assay [1] has as its system Escherichia coli. The experiment in a line: Antibacterial activity against Escherichia coli R477-100 by double-microdilution method. It is filed as functional.
Assay [2] deals with Escherichia coli. As to the kind of experiment: Antibacterial activity against Escherichia coli ATCC 25922 by double-microdilution method. It is filed as functional.
For assay [3], the system named is Escherichia coli. The experiment in a line: Antibacterial activity against kanamycin-resistant Escherichia coli AG100B expressing aminoglycosides resistant APH(3')-1 enzyme by double-microdilution method. It is filed as functional.
Assay [4] relates to Escherichia coli. The experiment in a line: Antibacterial activity against kanamycin-resistant Escherichia coli AG100A expressing aminoglycosides resistant APH(3')-1 enzyme by double-microdilution method. The format is functional.
Assay [5] relates to Bacillus subtilis. The experiment in a line: Antibacterial activity against aminoglycosides-susceptible Bacillus subtilis ATCC 6633 by double-microdilution method. It is filed as functional.
Assay [6] deals with Staphylococcus aureus. The experiment in a line: Antibacterial activity against methicillin-resistant Staphylococcus aureus ATCC 43300 by double-microdilution method. It is filed as functional.
The subject of assay [7] is Escherichia coli. The experiment in a line: Antibacterial activity against Escherichia coli XL1-blue by double-microdilution method. The format is functional.
Assay [8] has as its system Escherichia coli. The experiment in a line: Antibacterial activity against aminoglycosides-resistant Escherichia coli XL1-blue harboring pSF815 expressing AAC(6')-APH(2'') enzyme by double-microdilution method. It is filed as functional.
Assay [9] relates to Escherichia coli. As to the kind of experiment: Resistance index, MIC for aminoglycosides-resistant Escherichia coli XL1-blue harboring pSF815 expressing AAC(6')-APH(2'') enzyme to MIC for Escherichia coli XL1-blue. It is filed as functional. In outline: (§1)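 Ratio of MIC on the plasmid-bearing resistant strain to MIC on its background strain (pETSACG1 vs BL21; pET9d or pSF815 vs XL1 blue). MICs by NCCLS double microdilution from starting concentrations of 384 and 1.5 µg/mL, in duplicate, two to four experiments.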

Assay [10] has as its system Escherichia coli. As to the kind of experiment: Antibacterial activity against aminoglycosides-resistant Escherichia coli XL1-blue harboring pET9d expressing APH(3')-1a enzyme by double-microdilution method. The format is functional.
Assay [11] relates to Escherichia coli. The experiment in a line: Resistance index, MIC for aminoglycosides-resistant Escherichia coli XL1-blue harboring pET9d expressing APH(3')-1a enzyme to MIC for Escherichia coli XL1-blue. It is filed as functional. Put shortly:
as §1

The subject of assay [12] is Escherichia coli. The experiment in a line: Antibacterial activity against Escherichia coli BL21 by double-microdilution method. The format is functional.
In assay [13] the test system is Escherichia coli. As to the kind of experiment: Antibacterial activity against aminoglycosides-resistant Escherichia coli BL21 harboring pETSACG1 expressing APH(3')-3a enzyme by double-microdilution method. It is filed as functional.
For assay [14], the system named is Escherichia coli. As to the kind of experiment: Resistance index, MIC for aminoglycosides-resistant Escherichia coli BL21 harboring pETSACG1 expressing APH(3')-3a enzyme to MIC for Escherichia coli BL21. The format is functional. Put shortly: as §1
The nature of assay [15]: Inhibition of Escherichia coli DNA gyrase assessed as reduction in relaxed pBR322 DNA supercoiling activity after 1 hr by electrophoresis. In outline: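 Supercoiling of relaxed pBR322 (12.5 ng/µL) by E. coli DNA gyrase in 35 mM Tris-Cl pH 7.5 with 24 mM KCl, 4 mM MgCl₂, 2 mM DTT, 1.8 mM spermidine, 1 mM ATP, 6.5% glycerol and 0.1 mg/mL BSA. Incubated 37 °C for 1 h, stopped with loading dye plus chloroform/isoamyl alcohol, and resolved on 1% agarose. IC50 is the concentration halving activity versus drug-free control.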

Assay [16] is described as follows: Inhibition of Escherichia coli topoisomerase 4 assessed as reduction in supercoiled pBR322 DNA relaxation activity after 30 mins by electrophoresis. In outline:
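E. coli TopoIV relaxation of supercoiled pBR322 in 40 mM HEPES-KOH pH 7.6 with 100 mM potassium glutamate, 10 mM Mg(OAc)₂, 10 mM DTT, 1 mM ATP and 50 µg/mL albumin. Incubated 37 °C for 30 min, stopped with EDTA, loading dye and chloroform/isoamyl alcohol, then run on 1% agarose. Supercoiled DNA percentage was quantified from gel images. IC50 is the 50% reduction versus drug-free control.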

For assay [17], the system named is Escherichia coli. As to the kind of experiment: Inhibition of protein synthesis in Escherichia coli S30 extracts assessed as luciferase activity after 1 hr by coupled transcription/translation assay. It is filed as functional. Put shortly:
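Coupled transcription/translation of the pBESTluc plasmid in E. coli S30 extract with varying compound concentrations, 37 °C for 60 min. Reactions were cooled on ice, diluted in Tris-phosphate pH 7.8 reagent, and luciferase luminescence was read immediately after substrate addition. IC50 came from concentration-response curves fitted to at least two independent experiments.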

Assay [18] in a line: Activity at aminoglycoside 3'-phosphotransferase 3a.
A short description of assay [19]: Ratio of kcat/km for aminoglycoside 3'-phosphotransferase 3a.
Setting [20] is: Escherichia coli, 1 h, read-out: IC50.

For `NC[C@@H]1O[C@H](O[C@H]2[C@@H](O)[C@H](O[C@@H]3[C@@H](O)[C@H](N)C[C@H](N)[C@H]3O[C@H]3O[C@H](CN)[C@@H](O)[C@H](O)[C@H]3N)O[C@@H]2COCc2cn(CCN3CCN(c4cc5c(cc4F)c(=O)c(C(=O)O)cn5C4CC4)CC3)nn2)[C@H](N)[C@@H](O)[C@@H]1O`, the MIC is 3 µg/mL (≈ 2.85 µM) in [1]; 3 µg/mL (≈ 2.85 µM) in assay [2]; 12 µg/mL (≈ 11.4 µM) in [3]; 0.38 µg/mL (≈ 0.361 µM) in assay [4]; 0.75 µg/mL (≈ 0.712 µM) in assay [5]; 6 µg/mL (≈ 5.7 µM) in [6]. For the same molecule, the MIC in assay [7] came out at 3 µg/mL (≈ 2.85 µM); in assay [8], 12 µg/mL (≈ 11.4 µM); in assay [10], 12 µg/mL (≈ 11.4 µM); in [12] it was 0.2 µg/mL (≈ 0.19 µM); in assay [13], 0.2 µg/mL (≈ 0.19 µM). Besides, the Ratio was determined as 4 in assay [9], 4 in assay [11] and 1 in assay [14]. The IC50 in assay [15] (read-out: IC50) was 0.041 µM; in assay [16] (read-out: IC50), 7.9 µM; in assay [17] (setting [20]), 18.1 µM.
`NC[C@@H]1O[C@H](O[C@H]2[C@@H](O)[C@H](O[C@@H]3[C@@H](O)[C@H](N)C[C@H](N)[C@H]3O[C@H]3O[C@H](CN)[C@@H](O)[C@H](O)[C@H]3N)O[C@@H]2C(=O)Nc2ccc(-c3cn(Cc4ccc(CN5CCN(c6cc7c(cc6F)c(=O)c(C(=O)O)cn7C6CC6)CC5)cc4)nn3)cc2)[C@H](N)[C@@H](O)[C@@H]1O`: the MIC amounted to 1.5 µg/mL (≈ 1.25 µM) in assay [1]; 3 µg/mL (≈ 2.49 µM) in [2]; 3 µg/mL (≈ 2.49 µM) in assay [3]; 0.75 µg/mL (≈ 0.623 µM) in assay [4]; 1.5 µg/mL (≈ 1.25 µM) in assay [5]; 3 µg/mL (≈ 2.49 µM) in assay [6]. Also, the MIC in assay [7] was 3 µg/mL (≈ 2.49 µM); in assay [8] it was 24 µg/mL (≈ 19.9 µM); in assay [10], 3 µg/mL (≈ 2.49 µM); in [12], 0.4 µg/mL (≈ 0.332 µM); in assay [13] it was 0.4 µg/mL (≈ 0.332 µM). Moreover, the Ratio in assay [9] worked out at 8; in assay [11] it was 1; in assay [14], 1. Besides, the values for the IC50 in [15] (read-out: IC50), in assay [16] (read-out: IC50) and in [17] (setting [20]) were 0.085 µM, 0.55 µM and 16.7 µM, respectively.
In the case of `O=C(O)c1cn(C2CC2)c2cc(N3CCNCC3)c(F)cc2c1=O` [CIPROFLOXACIN], the MIC is < 0.005 µg/mL in [4], 0.02 µg/mL (≈ 0.0604 µM) in assay [5], 0.2 µg/mL (≈ 0.604 µM) in [6] and < 0.005 µg/mL in assay [12]. Further, the IC50 is 1.3 µM in assay [15] (read-out: IC50), 10.8 µM in assay [16] (read-out: IC50) and “Not Active” in [17].
Regarding `NC[C@@H]1O[C@H](O[C@H]2[C@@H](O)[C@H](O[C@@H]3[C@@H](O)[C@H](N)C[C@H](N)[C@H]3O[C@H]3O[C@H](CN)[C@@H](O)[C@H](O)[C@H]3N)O[C@@H]2CO)[C@H](N)[C@@H](O)[C@@H]1O` [FRAMYCETIN], the MIC in [1] was found to be 24 µg/mL (≈ 39 µM); in assay [2] it was 48 µg/mL (≈ 78.1 µM); in assay [3] it was 384 µg/mL (≈ 625 µM); in [4], 96 µg/mL (≈ 156 µM); in [5], 1.5 µg/mL (≈ 2.44 µM); in assay [6] it was 384 µg/mL (≈ 625 µM). For the same molecule, the MIC is 6 µg/mL (≈ 9.76 µM) in assay [7]; > 384 µg/mL in assay [8]; 96 µg/mL (≈ 156 µM) in assay [10]; 6 µg/mL (≈ 9.76 µM) in assay [12]; 48 µg/mL (≈ 78.1 µM) in [13]. Moreover, the Ratio is listed as >64 in [9], 16 in [11] and 8 in [14]. Also, the Km in [18] amounted to 5.7 µM. Moreover, in [18], the kcat came to 2.4 s⁻¹. Further, the kcat/Km in assay [19] was 42 ×10⁴ /M/s. Further, the values for the IC50 result in [15], in [16] and in assay [17] (setting [20]) were “Not Active”, “Not Active” and 10.5 µM, respectively.
Regarding `NC[C@@H]1O[C@H](O[C@H]2[C@@H](O)[C@H](O[C@@H]3[C@@H](O)[C@H](N)C[C@H](N)[C@H]3O[C@H]3O[C@H](CN)[C@@H](O)[C@H](O)[C@H]3N)O[C@@H]2C(=O)NCc2cn(CC(O)CN3CCN(c4cc5c(cc4F)c(=O)c(C(=O)O)cn5C4CC4)CC3)nn2)[C@H](N)[C@@H](O)[C@@H]1O` (some centres not stated), the MIC in assay [1] came out at 6 µg/mL (≈ 5.47 µM); in assay [2], 3 µg/mL (≈ 2.74 µM); in assay [3], 12 µg/mL (≈ 10.9 µM); in [4], 0.75 µg/mL (≈ 0.684 µM); in assay [5], 3 µg/mL (≈ 2.74 µM); in assay [6], 12 µg/mL (≈ 10.9 µM). For the same molecule, the MIC in assay [7] came out at 6 µg/mL (≈ 5.47 µM); in [8], 48 µg/mL (≈ 43.8 µM); in assay [10] it was 12 µg/mL (≈ 10.9 µM); in assay [12] it was 0.2 µg/mL (≈ 0.182 µM); in [13], 0.2 µg/mL (≈ 0.182 µM). Moreover, the results for the Ratio in assay [9], in assay [11] and in assay [14] were 8, 2 and 1, respectively. For the same molecule, the Km in assay [18] turned out to be 86.8 µM. Further, the kcat in assay [18] was 2.5 s⁻¹. In addition, the kcat/Km in assay [19] turned out to be 2.9 ×10⁴ /M/s.
With `NC[C@@H]1O[C@H](O[C@H]2[C@@H](O)[C@H](O[C@@H]3[C@@H](O)[C@H](N)C[C@H](N)[C@H]3O[C@H]3O[C@H](CN)[C@@H](O)[C@H](O)[C@H]3N)O[C@@H]2C(=O)Nc2ccc(-c3cn(CC(O)CN4CCN(c5cc6c(cc5F)c(=O)c(C(=O)O)cn6C5CC5)CC4)nn3)cc2)[C@H](N)[C@@H](O)[C@@H]1O` (some centres not stated), the MIC in [1] came to 6 µg/mL (≈ 5.18 µM); in [2], 3 µg/mL (≈ 2.59 µM); in assay [3], 6 µg/mL (≈ 5.18 µM); in assay [4], 0.75 µg/mL (≈ 0.648 µM); in assay [5], 6 µg/mL (≈ 5.18 µM); in assay [6], 24 µg/mL (≈ 20.7 µM). In addition, the IC50 in assay [15] (read-out: IC50) is 0.073 µM; in [16] (read-out: IC50), 0.58 µM; in assay [17] (setting [20]), 2.2 µM.
